Reference: ChEMBL document CHEMBL1128256, “Synthesis, biological evaluation, and structure analysis of a series of new 1,5-anhydrohexitol nucleosides” (J Med Chem, 1995)
Values after ≈ are worked out from the molar mass of the structure shown.

Experiments:
[1] = tested on: E6SM; experiment: Tested for the minimum inhibitory concentration required to reduce herpes simplex virus type 2 (HSV-2) strain G induced cytopathogenicity by 50%.; assay type: functional; conditions: Homo sapiens
Outline: (§1)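 Inhibition of virus-induced cytopathogenicity in human embryonic skin-muscle (E6SM) fibroblasts seeded in 96-well trays. Viruses were HSV-1 (KOS, F, McIntyre), TK- HSV-1 B2006, TK-/TK+ HSV-1 clinical isolate VMW-1837 and HSV-2 (G, 196, Lyons). […] MCC is the lowest concentration giving microscopically detectable alteration of normal cell morphology; highest concentration tested was 400 µg/mL.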

[2] = tested on: HEL; experiment: Tested for the inhibitory concentration required to reduce cytomegalovirus (CMV) strain Davis plaque formation by 50%.; assay type: functional, cell-based; conditions: Homo sapiens
Outline: (§2)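 Virus plaque formation assay in human embryonic lung (HEL) cells seeded in 96-well trays. Targets were TK+ VZV (Oka, YS), TK- VZV (07/1, YS/R) and CMV (AD169, Davis). Value is the concentration that reduces plaque number by 50%. Cytotoxicity in HEL cells was taken as the concentration that reduces cell growth by 50%.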

[3] = tested on: HEL; experiment: Tested for the inhibitory concentration required to reduce thymidine kinase deficient Varicella-Zoster virus (TK- VZV) strain 07/1 plaque formation by 50%.; assay type: functional, cell-based; conditions: Homo sapiens
[4] = tested on: HEL; experiment: Tested for the inhibitory concentration required to reduce TK+ Varicella-Zoster virus (TK+ VZV) strain OKA plaque formation by 50%.; assay type: functional, cell-based; conditions: Homo sapiens
[5] = tested on: E6SM; experiment: Tested for the minimum inhibitory concentration required to reduce herpes simplex virus type 1 (TK- / TK+ HSV-1) strain VMW-1837 induced cytopathogenicity by 50%.; assay type: functional; conditions: Homo sapiens; outline: as §1
[6] = tested on: E6SM; experiment: Tested for the minimum inhibitory concentration required to reduce thymidine kinase deficient herpes simplex virus type 1 (TK- HSV-1) strain B2006 induced cytopathogenicity by 50%.; assay type: functional; conditions: Homo sapiens; outline: as §1
[7] = tested on: E6SM; experiment: Tested for the minimum cytotoxic concentration required to cause a microscopically detectable alteration of normal cell morphology in human embryonic skin muscle (E6SM) fibroblast cell cultures.; assay type: functional; outline: as §1
[8] = tested on: HEL; experiment: Tested for the inhibitory concentration required to reduce TK+ Varicella-Zoster virus (TK+ VZV) strain YS plaque formation by 50%; assay type: functional, cell-based; conditions: Homo sapiens
[9] = tested on: E6SM; experiment: Tested for the minimum inhibitory concentration required to reduce herpes simplex virus type 1 (HSV-1) strain KOS induced cytopathogenicity by 50%.; assay type: functional; conditions: Homo sapiens; outline: as §1
[10] = tested on: E6SM; experiment: Tested for the minimum inhibitory concentration required to reduce vaccinia virus(VV) induced cytopathogenicity by 50%.; assay type: functional; conditions: Homo sapiens
[11] = tested on: HEL; experiment: Tested for the inhibitory concentration required to reduce cytomegalovirus (CMV) strain AD-169 plaque formation by 50%.; assay type: functional, cell-based; conditions: Homo sapiens; outline: as §2
[12] = tested on: HEL; experiment: Tested for the cytotoxic concentration, required to reduce cell growth by 50% in human embryonic lung (HEL) cells.; assay type: functional; outline: as §2
[13] = tested on: HEL; experiment: Tested for the inhibitory concentration required to reduce thymidine kinase deficient Varicella-Zoster virus (TK- VZV) strain YS/R plaque formation by 50%.; assay type: functional, cell-based; conditions: Homo sapiens
[14] = tested on: E6SM; experiment: Tested for the minimum inhibitory concentration required to reduce vesicular stomatitis virus(VSV) induced cytopathogenicity by 50%; assay type: functional; conditions: Homo sapiens
[15] = tested on: E6SM; experiment: Tested for the minimum inhibitory concentration required to reduce thymidine kinase deficient herpes simplex virus type 1 (TK- / TK+ HSV-1) strain VMW-1837 induced cytopathogenicity by 50%.; assay type: functional; conditions: Homo sapiens; outline: as §1
[16] = tested on: E6SM; experiment: (§3) Tested for the minimum inhibitory concentration required to reduce herpes simplex virus type 2 (HSV-2) strain 196 induced cytopathogenicity by 50%.; assay type: functional; conditions: Homo sapiens; outline: as §1
[17] = tested on: E6SM; experiment: Tested for the minimum inhibitory concentration required to reduce herpes simplex virus type 1 (HSV-1) strain McIntyre induced cytopathogenicity by 50%.; assay type: functional; conditions: Homo sapiens; outline: as §1
[18] = tested on: E6SM; experiment: Tested for the minimum inhibitory concentration required to reduce herpes simplex virus type 1 (HSV-1) strain F induced cytopathogenicity by 50%.; assay type: functional; conditions: Homo sapiens; outline: as §1
[19] = tested on: E6SM; experiment: Tested for the minimum inhibitory concentration required to reduce herpes simplex virus type 2 (HSV-2) strain Lyons induced cytopathogenicity by 50%.; assay type: functional; conditions: Homo sapiens; outline: as §1
[20] = tested on: E6SM; experiment: as §3; assay type: functional; conditions: Homo sapiens; remark: listed apart in the source
[21] = species: Mus musculus; experiment: Inhibition constant assumed to reflect the affinity for the transport site in mouse erythrocytes; assay type: functional
Outline: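 Thymidine influx competition in erythrocytes from male B6D2F1 mice, 10% hematocrit in buffered saline, room temperature. [methyl-3H]thymidine at 0.1, 0.2, 0.5 and 1 mM, alone or with inhibitor at 0.053–1.05 mM. Influx stopped after 3 s with NBMPR. Pellets extracted in 5% perchloric acid and counted by scintillation. Zero-time trapping subtracted. Duplicate samples. Ki from Dixon plot.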

[22] = tested on: HEL; experiment: Tested for the 50% inhibitory concentration required to reduce TK+ Varicella-Zoster virus (TK+ VZV) strain YS plaque formation by 50%; assay type: functional, cell-based; conditions: Homo sapiens; outline: as §2

Compound: CCc1cn(C2COC(CO)C(O)C2)c(=O)[nH]c1=O (stereo unspecified)
- MIC [1]: 0.4 µg/mL (≈ 1.48 µM)
- IC50 [2]: > 50 µg/mL
- IC50 [3]: > 50 µg/mL
- IC50 [4]: > 50 µg/mL
- MIC [5]: 0.4 µg/mL (≈ 1.48 µM)
- MIC [6]: > 400 µg/mL
- MCC [7]: > 400 µg/mL
- IC50 [8]: > 50 µg/mL
- MIC [9]: 0.02 µg/mL (≈ 0.074 µM)
- MIC [10]: 200 µg/mL (≈ 740 µM)
- IC50 [11]: > 50 µg/mL
- CC50 [12]: > 50 µg/mL
- IC50 [13]: > 50 µg/mL

Compound: Nc1nc(N)c2ncn(C3COC(CO)C(O)C3)c2n1 (stereo unspecified)
- MIC [1]: 0.7 µg/mL (≈ 2.5 µM)
- IC50 [2]: 0.8 µg/mL (≈ 2.85 µM)
- IC50 [3]: 2.4 µg/mL (≈ 8.56 µM)
- IC50 [4]: 1.2 µg/mL (≈ 4.28 µM)
- MIC [5]: 0.7 µg/mL (≈ 2.5 µM)
- MIC [6]: 7 µg/mL (≈ 25 µM)
- MCC [7]: > 400 µg/mL
- MIC [14]: > 200 µg/mL
- IC50 [8]: 2 µg/mL (≈ 7.14 µM)
- MIC [9]: 0.2 µg/mL (≈ 0.714 µM)
- MIC [10]: 7 µg/mL (≈ 25 µM)
- IC50 [11]: 2 µg/mL (≈ 7.14 µM)
- CC50 [12]: 25 µg/mL (≈ 89.2 µM)
- IC50 [13]: 5 µg/mL (≈ 17.8 µM)

Compound: O=c1[nH]c(=O)n(C2COC(CO)C(O)C2)cc1I (stereo unspecified)
- MIC [1]: 0.4 µg/mL (≈ 1.09 µM)
- IC50 [2]: > 40 µg/mL
- IC50 [3]: > 100 µg/mL
- MIC [15]: 4 µg/mL (≈ 10.9 µM)
- IC50 [4]: > 100 µg/mL
- MIC [16]: 0.7 µg/mL (≈ 1.9 µM)
- MIC [6]: > 400 µg/mL
- MCC [7]: > 400 µg/mL
- MIC [17]: 0.04 µg/mL (≈ 0.109 µM)
- IC50 [8]: > 100 µg/mL
- MIC [18]: 0.01 µg/mL (≈ 0.0272 µM)
- MIC [9]: 0.02 µg/mL (≈ 0.0543 µM)
- MIC [10]: 200 µg/mL (≈ 543 µM)
- MIC [19]: 0.4 µg/mL (≈ 1.09 µM)
- IC50 [11]: > 40 µg/mL
- CC50 [12]: > 50 µg/mL
- IC50 [13]: > 100 µg/mL

Compound: Nc1nc2c(ncn2COCCO)c(=O)[nH]1 [ACYCLOVIR]
- IC50 [11]: 20 µg/mL (≈ 88.8 µM)
- CC50 [12]: > 200 µg/mL

Compound: O=c1[nH]c(=O)n([C@H]2C[C@H](O)[C@@H](CO)O2)cc1/C=C/Br [BRIVUDINE]
- MIC [1]: > 200 µg/mL
- IC50 [2]: > 100 µg/mL
- IC50 [3]: 8 µg/mL (≈ 24 µM)
- IC50 [4]: 0.0007 µg/mL (≈ 0.0021 µM)
- MIC [5]: 70 µg/mL (≈ 210 µM)
- MIC [20]: 300 µg/mL (≈ 901 µM)
- MIC [6]: 40 µg/mL (≈ 120 µM)
- MCC [7]: > 400 µg/mL
- MIC [14]: > 200 µg/mL
- MIC [17]: 0.2 µg/mL (≈ 0.6 µM)
- IC50 [8]: 0.0015 µg/mL (≈ 0.0045 µM)
- MIC [18]: 0.004 µg/mL (≈ 0.012 µM)
- MIC [9]: 0.004 µg/mL (≈ 0.012 µM)
- MIC [10]: 2 µg/mL (≈ 6 µM)
- MIC [19]: 70 µg/mL (≈ 210 µM)
- IC50 [11]: > 100 µg/mL
- Ki [21]: 23 µM
- CC50 [12]: > 50 µg/mL
- IC50 [13]: 30 µg/mL (≈ 90.1 µM)

Compound: O=c1ccn([C@H]2C[C@H](O)[C@@H](CO)O2)c(=O)[nH]1 [DEOXYURIDINE]
- Ki [21]: 110 µM

Compound: Nc1nc2c(ncn2COC(CO)CO)c(=O)[nH]1 [GANCICLOVIR]
- IC50 [2]: 6.2 µg/mL (≈ 24.3 µM)
- IC50 [3]: 0.1 µg/mL (≈ 0.392 µM)
- IC50 [4]: 0.02 µg/mL (≈ 0.0784 µM)
- IC50 [8]: 0.072 µg/mL (≈ 0.282 µM)
- IC50 [11]: 2.9 µg/mL (≈ 11.4 µM)
- CC50 [12]: > 200 µg/mL
- IC50 [13]: 0.9 µg/mL (≈ 3.53 µM)

Compound: O=c1[nH]c(=O)n([C@H]2C[C@H](O)[C@@H](CO)O2)cc1I [IDOXURIDINE]
- MIC [1]: 0.2 µg/mL (≈ 0.565 µM)
- IC50 [2]: > 50 µg/mL
- IC50 [3]: 4 µg/mL (≈ 11.3 µM)
- IC50 [4]: 0.17 µg/mL (≈ 0.48 µM)
- MIC [5]: 10 µg/mL (≈ 28.2 µM)
- MIC [16]: 0.2 µg/mL (≈ 0.565 µM)
- MIC [6]: 40 µg/mL (≈ 113 µM)
- MCC [7]: > 400 µg/mL
- MIC [14]: > 400 µg/mL
- MIC [17]: 1 µg/mL (≈ 2.82 µM)
- MIC [18]: 0.2 µg/mL (≈ 0.565 µM)
- MIC [9]: 0.2 µg/mL (≈ 0.565 µM)
- IC50 [22]: 0.4 µg/mL (≈ 1.13 µM)
- MIC [10]: 0.7 µg/mL (≈ 1.98 µM)
- MIC [19]: 0.2 µg/mL (≈ 0.565 µM)
- IC50 [11]: 20 µg/mL (≈ 56.5 µM)
- CC50 [12]: > 50 µg/mL
- IC50 [13]: 4 µg/mL (≈ 11.3 µM)
